The values below come from ChEMBL document CHEMBL1138352, “On the intractability of estrogen-related receptor alpha as a target for activation by small molecules” (J Med Chem, 2007).

The source made the active and inactive calls. No cut-off for these calls is given here.

Assay [1] deals with T1, Estrogen-related receptor gamma (Homo sapiens) (UniProt P62508).
T1 sequence (whole entry): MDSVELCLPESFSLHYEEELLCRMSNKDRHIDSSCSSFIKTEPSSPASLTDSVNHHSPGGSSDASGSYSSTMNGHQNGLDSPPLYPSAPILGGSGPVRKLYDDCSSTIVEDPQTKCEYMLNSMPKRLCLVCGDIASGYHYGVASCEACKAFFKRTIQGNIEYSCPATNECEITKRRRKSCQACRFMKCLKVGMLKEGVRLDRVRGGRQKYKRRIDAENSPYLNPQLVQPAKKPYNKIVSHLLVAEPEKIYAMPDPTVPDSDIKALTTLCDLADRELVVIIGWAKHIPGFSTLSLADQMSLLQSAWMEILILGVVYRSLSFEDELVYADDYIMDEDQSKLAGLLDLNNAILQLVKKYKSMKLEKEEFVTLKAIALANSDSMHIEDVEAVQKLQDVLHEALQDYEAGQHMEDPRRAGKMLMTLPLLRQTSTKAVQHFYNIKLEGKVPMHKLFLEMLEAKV
The experiment in a line: Effect on interaction between ERRgamma ligand binding domain and RIP140 by FRET assay.

For assay [2], the target named is T2, Steroid hormone receptor ERR1 (Homo sapiens) (UniProt P11474).
T2 sequence (whole entry): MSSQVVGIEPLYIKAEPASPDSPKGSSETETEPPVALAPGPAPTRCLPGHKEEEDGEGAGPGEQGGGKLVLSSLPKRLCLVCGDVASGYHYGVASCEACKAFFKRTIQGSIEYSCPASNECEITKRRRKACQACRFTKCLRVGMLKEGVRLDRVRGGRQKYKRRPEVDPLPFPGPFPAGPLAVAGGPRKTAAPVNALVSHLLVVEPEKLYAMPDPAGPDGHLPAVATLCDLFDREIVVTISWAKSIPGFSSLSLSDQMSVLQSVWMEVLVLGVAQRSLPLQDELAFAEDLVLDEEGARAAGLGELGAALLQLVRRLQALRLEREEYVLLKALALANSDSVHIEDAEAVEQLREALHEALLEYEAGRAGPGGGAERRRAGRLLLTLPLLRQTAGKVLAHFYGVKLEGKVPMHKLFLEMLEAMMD
The experiment in a line: Effect on interaction between ERRalpha ligand binding domain and RIP140 at 30 uM by FRET assay.

For assay [3], the target named is T2, Steroid hormone receptor ERR1 (Homo sapiens). The experiment in a line: Activity at human ERRalpha expressed in HeLa cells assessed as estrogen response element activation at 50 uM after 24 ro 30 hrs by luciferase reporter gene assay. The assay is classed as cell-based. Put shortly: (§1)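 HeLa cells were co-transfected with an expression vector for human ERRα (wild type, or the F272A point mutant for line 1) and a luciferase reporter driven by a triple repeat of an estrogen response element. Luciferase activity in compound-exposed cells was compared with vehicle-treated cells.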
Background: A reporter such as luciferase makes a cellular process visible.

Assay [4] relates to HeLa. The experiment in a line: Activity at human ERRalpha F272A mutant expressed in HeLa cells assessed as estrogen response element activation after 24 to 30 hrs by luciferase reporter gene assay. It counts as cell-based. Put shortly: as §1
For assay [5], the system named is HeLa. The experiment in a line: Activity at human ERRalpha F272A mutant expressed in HeLa cells assessed as estrogen response element activation at 10 uM after 24 to 30 hrs by luciferase reporter gene assay. It counts as cell-based. Put shortly: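 HeLa cells transiently co-transfected with an expression vector for human ERRα (F272A point mutant) and a luciferase reporter carrying a triple repeat of the estrogen response element. Cells were exposed to compound, and luciferase activity was read relative to vehicle-treated cells.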

For `CC(C)CCNC(=O)c1ccc(O)cc1`, the outcome in assay [1], in assay [2] and in assay [3] was inactive.

As to `CCCCCNC(=O)c1ccc(O)cc1`, the result in assay [1], in assay [2] and in assay [3] was inactive.

Consider `CCCCNC(=O)c1ccc(O)cc1`, for which the result in assay [1], in assay [2] and in assay [3] was inactive.

In the case of `CCNC(=O)c1ccc(O)cc1`, the outcome in assay [1], in assay [2] and in assay [3] was inactive.

As to `CCC(C)/C=N/NC(=O)c1ccc(O)cc1` (configuration not stated), the outcome in assay [1], in assay [2] and in assay [3] was inactive.

Regarding `CCCNC(=O)c1ccc(O)cc1`, the result in assay [1], in assay [2] and in assay [3] was inactive.

As for `CC(C)c1ccc(/C=N/NC(=O)c2ccc(O)cc2)cc1`, in the assay with HeLa [4], the result was inactive.

Consider `CC/C=N/NC(=O)c1ccc(O)cc1`, for which the outcome in assay [1], in assay [2] and in assay [3] was inactive.

For the compound `CC(C)/C=N/NC(=O)c1ccc(O)cc1`, the outcome in assay [1], in assay [2] and in assay [3] was inactive.

As for `NC(=O)c1ccc(O)cc1`, the outcome in assay [1], in assay [2] and in assay [3] was inactive.

Turning to `CN(C)CCc1c[nH]c2ccc(-c3cccc4ccccc34)cc12`, the result in the assay with HeLa [5] was inactive.

For `C=C(/C=N/NC(=O)c1ccc(O)cc1)CC`, the result in assay [1], in assay [2] and in assay [3] was inactive.

For the compound `CC(C)NC(=O)c1ccc(O)cc1`, the outcome in assay [1], in assay [2] and in assay [3] was inactive.

Take `C=CCC/C=N/NC(=O)c1ccc(O)cc1`: the outcome in assay [1], in assay [2] and in assay [3] was inactive.

As to `CNC(=O)c1ccc(O)cc1`, the result in assay [1], in assay [2] and in assay [3] was inactive.

As for `C=C(C)CNC(=O)c1ccc(O)cc1`, the outcome in assay [1], in assay [2] and in assay [3] was inactive.

`CC(C)CNC(=O)c1ccc(O)cc1`: the outcome (in assay [1]; in assay [2]; in assay [3]; with HeLa [5]) was inactive.

In the case of `CCC(C)C(C)/C=N/NC(=O)c1ccc(O)cc1` (configuration not stated), the outcome in assay [1], in assay [2] and in assay [3] was inactive.

Turning to `CC(C)(C)CNC(=O)c1ccc(O)cc1`, the outcome in assay [1], in assay [2] and in assay [3] was inactive.

Regarding `CCCCC/C=N/NC(=O)c1ccc(O)cc1`, the result in assay [1], in assay [2] and in assay [3] was inactive.
